According to ChEMBL document CHEMBL4270599, “Synthesis of a 3'-C-ethynyl-β-d-ribofuranose purine nucleoside library: Discovery of C7-deazapurine analogs as potent antiproliferative nucleosides” (Eur J Med Chem, 2018):

Key:
[1] = Cytotoxicity against HELF cells assessed as alteration of cell morphology by microscopic analysis; assay type: cell-based; conditions: human
In short: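 Uninfected Hel fibroblast cultures exposed to compound alongside antiviral assays. Minimal cytotoxic concentration (MCC) is the concentration giving microscopically visible alteration of normal cell morphology.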

CCRF-CEM = assay: Antiproliferative activity against human CEM cells after 72 hrs by Coulter counter method; assay type: functional, cell-based
In short: (§1)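 Cell count assay in 96-well microtiter plates; (5–7.5) × 10⁴ tumor cells per well plus test compound. Cells proliferated at 37 °C in humidified CO₂-controlled atmosphere, 48 h for murine leukemia L1210, 72 h for human lymphocytic CEM and cervix carcinoma HeLa. Counted by Coulter counter; IC₅₀ is the concentration that inhibits proliferation by 50%.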

Human alphaherpesvirus 3 [2] = assay: Antiviral activity against thymidine kinase-deficient Varicella Zoster virus 07-1 strain infected in HELF cells assessed as inhibition of virus-induced plaque formation; assay type: functional, organism-based; conditions: Human alphaherpesvirus 3, 07-1, HELF
In short: (§2)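 Confluent human embryonic lung fibroblast monolayers in 96-well plates were infected with 100 CCID50 of virus or, for VZV, 20 PFU, in the presence of varying compound concentrations. For HCMV/VZV-type assays, residual virus was removed after 1–2 h before compound addition. Cytopathicity or plaque formation was scored once complete in untreated infected controls. Highest concentration tested was 100 μM.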

Human alphaherpesvirus 3 [3] = assay: Antiviral activity against thymidine kinase-deficient Varicella Zoster virus Oka strain infected in HELF cells assessed as inhibition of virus-induced plaque formation; assay type: functional, organism-based; conditions: Human alphaherpesvirus 3, strain Oka vaccine; in short: as §2
[4] = Cytotoxicity against HELF cells after by Coulter counter method; assay type: cell-based; conditions: human
In short: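 Hel fibroblast proliferation measured by Coulter Counter cell count in presence of compound. CC₅₀ is the concentration (μM) reducing cell proliferation by 50%.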

Human betaherpesvirus 5 [5] = assay: Antiviral activity against Human cytomegalovirus AD169 strain infected in HELF cells assessed as inhibition of virus-induced cytopathogenicity; assay type: functional, organism-based; conditions: Human betaherpesvirus 5, AD169, HELF
In short: (§3)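 Confluent human embryonic lung fibroblasts in 96-well plates inoculated with 100 CCID₅₀ HCMV. Residual virus removed after 1–2 h, then cultures incubated with varying compound concentrations. Cytopathicity scored once complete in untreated infected controls. EC₅₀ is the concentration reducing virus-induced cytopathicity by 50%.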

Human alphaherpesvirus 1 [6] = assay: Antiviral activity against Human herpesvirus 1 KOS strain infected in HELF cells assessed as inhibition of virus-induced cytopathogenicity; assay type: functional, organism-based; conditions: Human alphaherpesvirus 1, KOS; in short: as §2
L1210 = assay: Antiproliferative activity against mouse L1210 cells after 48 hrs by Coulter counter method; assay type: functional, cell-based; conditions: L1210, 48 h; in short: as §1
Human alphaherpesvirus 1 [7] = assay: Antiviral activity against thymidine kinase-deficient acyclovir-resistant Human herpesvirus 1 KOS strain infected in HELF cells assessed as inhibition of virus-induced cytopathogenicity; assay type: functional, organism-based; conditions: Human alphaherpesvirus 1, KOS; in short: as §2
Human alphaherpesvirus 2 = assay: Antiviral activity against Human herpesvirus 2 G strain infected in HELF cells assessed as inhibition of virus-induced cytopathogenicity; assay type: functional, organism-based; conditions: Human alphaherpesvirus 2, strain G
In short: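 Confluent Hel fibroblast cultures in 96-well plates inoculated with 100 CCID₅₀ virus in presence of varying compound concentrations. Cytopathicity recorded once complete in untreated virus-infected controls. EC₅₀ is the concentration reducing virus-induced cytopathogenicity by 50%; compounds tested up to 100 μM.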

HeLa = assay: Antiproliferative activity against human HeLa cells after 72 hrs by Coulter counter method; assay type: functional, cell-based; in short: as §1
Human betaherpesvirus 5 [8] = assay: Antiviral activity against Human cytomegalovirus Davis strain infected in HELF cells assessed as inhibition of virus-induced cytopathogenicity; assay type: functional, organism-based; conditions: Human betaherpesvirus 5, Davis; in short: as §3

Compound | MCC [1] [µM] | IC50 (CCRF-CEM) [µM] | EC50 (Human alphaherpesvirus 3 [2]) [µM] | EC50 (Human alphaherpesvirus 3 [3]) [µM] | CC50 [4] [µM] | EC50 (Human betaherpesvirus 5 [5]) [µM] | EC50 (Human alphaherpesvirus 1 [6]) [µM] | IC50 (L1210) [µM] | EC50 (Human alphaherpesvirus 1 [7]) [µM] | EC50 (Human alphaherpesvirus 2) [µM] | IC50 (HeLa) [µM] | EC50 (Human betaherpesvirus 5 [8]) [µM] | CC50 ([4]; HELF cells) [µM]
CC[C@@]1(O)[C@@H](CO)O[C@@H](n2cc(Cl)c3c(N)ncnc32)[C@@H]1O | 4 to 20 | 2.6 | 3.74 | 1.71 | 3.41 | 1.79 | 2.1 | 1.2 | 1.27 | 0.63 | 4.4 | > 4 | –
Nc1ccn(C[C@@H](CO)OCP(=O)(O)O)c(=O)n1 [CIDOFOVIR] | 250 to 300 | – | – | – | – | 1.59 | 1.5 | – | – | 1.2 | – | 1.45 | –
C#C[C@@]1(O)[C@@H](CO)O[C@@H](n2cc(Br)c3c(Cl)ccnc32)[C@@H]1O | ≥ 100 | 0.56 | 2.27 | 2.76 | 0.35 | 0.36 | 6.67 | 30 | 5.83 | > 100 | 0.89 | 0.35 | –
C#C[C@@]1(O)[C@@H](CO)O[C@@H](n2cc(Cl)c3c(N)ccnc32)[C@@H]1O | ≥ 100 | 5.4 | 17.5 | > 100 | – | > 100 | – | 0.98 | – | – | 1.7 | 20 | –
C#C[C@@]1(O)[C@@H](CO)O[C@@H](n2cc(-c3ccco3)c3c(N)ncnc32)[C@@H]1O | – | 17 | – | – | – | – | – | 30 | – | – | 14 | – | –
Nc1nc2c(ncn2COC(CO)CO)c(=O)[nH]1 [GANCICLOVIR] | 100 to 350 | – | – | – | – | – | – | – | – | – | – | – | –
C#C[C@@]1(O)[C@@H](CO)O[C@@H](n2cc(C(F)(F)F)c3c(N)ncnc32)[C@@H]1O | – | 0.36 | – | – | – | – | – | 0.11 | – | – | 0.75 | – | –
C#C[C@@]1(O)[C@@H](CO)O[C@@H](n2cnc3c(N)ncnc32)[C@@H]1O | 20 | – | 1.64 | 1.82 | – | ≥ 4 | > 4 | – | > 4 | > 4 | – | ≥ 4 | 0.7 to 0.73
C#C[C@@]1(O)[C@@H](CO)O[C@@H](n2cc(I)c3c(N)ccnc32)[C@@H]1O | – | 0.31 | – | – | – | – | – | 0.044 | – | – | 0.18 | – | –
C#C[C@@]1(O)[C@@H](CO)O[C@@H](n2cnc3c(-c4ccccc4)ncnc32)[C@@H]1O | – | > 250 | – | – | – | – | – | > 250 | – | – | > 250 | – | –
C#C[C@@]1(O)[C@@H](CO)O[C@@H](n2cnc3c(-c4ccc(F)cc4)ncnc32)[C@@H]1O | – | 223 | – | – | – | – | – | > 250 | – | – | 220 | – | –
Nc1nc2c(ncn2COCCO)c(=O)[nH]1 [ACYCLOVIR] | 250 to 440 | – | – | – | > 440 | – | – | – | – | – | – | – | –
C#C[C@@]1(O)[C@@H](CO)O[C@@H](n2cnc3c(-c4ccc(C)cc4)ncnc32)[C@@H]1O | – | 154 | – | – | – | – | – | 205 | – | – | > 250 | – | –
C#C[C@@]1(O)[C@@H](CO)O[C@@H](n2cnc3c(-c4ccc(Cl)cc4)ncnc32)[C@@H]1O | – | 124 | – | – | – | – | – | 225 | – | – | 170 | – | –
C#Cc1cn([C@@H]2O[C@H](CO)[C@](O)(C#C)[C@H]2O)c2ncnc(N)c12 | – | 63 | – | – | – | – | – | 159 | – | – | 114 | – | –
C#C[C@@]1(O)[C@@H](CO)O[C@@H](n2cc(Cl)c3c(Cl)ccnc32)[C@@H]1O | 20 to 100 | 1.3 | 3.06 | 16.6 | 5.25 | 0.51 | 16.3 | 75 | 10.6 | > 100 | 6.3 | 0.53 | –
C#C[C@@]1(O)[C@@H](CO)O[C@@H](n2ccc3c(Cl)ccnc32)[C@@H]1O | 20 to 100 | 86 | > 100 | > 100 | – | > 100 | > 100 | 197 | > 100 | > 100 | 135 | > 100 | –
C#C[C@@]1(O)[C@@H](CO)O[C@@H](n2c(C(F)(F)F)cc3c(N)ncnc32)[C@@H]1O | – | > 250 | – | – | – | – | – | > 250 | – | – | > 250 | – | –
C#C[C@@]1(O)[C@@H](CO)O[C@@H](n2cnc3c(-c4ccc(OC)cc4)ncnc32)[C@@H]1O | – | > 250 | – | – | – | – | – | > 250 | – | – | > 250 | – | –
C#C[C@@]1(O)[C@@H](CO)O[C@@H](n2cc(I)c3c(Cl)ccnc32)[C@@H]1O | 20 to 100 | 0.26 | 8.26 | 9.82 | 0.16 | 2.31 | > 100 | 20 | > 100 | > 100 | 1.1 | 0.66 | –
